From ChEMBL document CHEMBL1150046, “Three new cyclic peroxides from the marine sponge Plakortis aff simplex” (2003)

How the values were obtained:
Format in all cases: functional
LoVo [1] = assay: Growth inhibition of human Doxorubicin-resistant LoVo cells after 72 hrs by SRB assay
Procedure, shortened: (§1)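 Cells kept in RPMI 1640 with 10% FBS, 2 mM L-glutamine, penicillin and streptomycin at 37 °C, 5% CO2. They were seeded at 5000 per well and allowed to attach in drug-free medium (24 h; also stated as 18 h). Compound dilutions in DMSO/EtOH were added for 72 h. Cells were fixed with cold TCA, stained with SRB, solubilised in Tris and read at 490 nm.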

[2] = Growth inhibition of human IGROV-ET cells after 72 hrs by SRB assay; procedure, shortened: as §1
A549 = assay: Growth inhibition of human A549 after 72 hrs by SRB assay; conditions: A549, 72 h; procedure, shortened: as §1
K562 = assay: Growth inhibition of human K562 cells after 72 hrs by SRB assay; conditions: K562, 72 h; procedure, shortened: as §1
LoVo [3] = assay: Growth inhibition of human LoVo after 72 hrs by SRB assay; procedure, shortened: as §1
HT-29 = assay: Growth inhibition of human HT-29 cells after 72 hrs by SRB assay; conditions: HT-29, 72 h; procedure, shortened: as §1
DU-145 = assay: Growth inhibition of human DU145 cells after 72 hrs by SRB assay; conditions: DU-145, 72 h; procedure, shortened: as §1
[4] = Growth inhibition of human IGROV cells after 72 hrs by SRB assay; procedure, shortened: as §1
PANC-1 = assay: Growth inhibition of human PANC1 cells after 72 hrs by SRB assay; conditions: PANC-1, 72 h; procedure, shortened: as §1
SK-OV-3 = assay: Growth inhibition of human SKOV3 cells after 72 hrs by SRB assay; conditions: SK-OV-3, 72 h; procedure, shortened: as §1
SK-MEL-28 = assay: Growth inhibition of human SK-MEL-28 cells after 72 hrs by SRB assay; conditions: SK-MEL-28, 72 h; procedure, shortened: as §1
SK-BR-3 = assay: Growth inhibition of human SKBR3 cells after 72 hrs by SRB assay; conditions: SK-BR-3, 72 h; procedure, shortened: as §1
LNCaP = assay: Growth inhibition of human LNCAP cells after 72 hrs by SRB assay; procedure, shortened: as §1
[5] = read-out: LC50 (the source's name)

## C[C@]1(CCCCCCCCCCc2ccccc2)C[C@](C)(CC(=O)O)OO1 [ANDAVADOIC ACID]
LoVo [1]
  GI50: 539 nM
  TGI: 951 nM
LoVo [1]; [5]
  CC50: 1680 nM
[2]
  GI50: 133 nM
  TGI: 390 nM
[2]; [5]
  CC50: 1340 nM
A549
  GI50: 714 nM
  TGI: 1290 nM
A549; [5]
  CC50: 2330 nM
K562
  GI50: 497 nM
  TGI: 1010 nM
K562; [5]
  CC50: 2070 nM
LoVo [3]
  GI50: 635 nM
  TGI: 1210 nM
LoVo [3]; [5]
  CC50: 2310 nM
HT-29
  GI50: 643 nM
  TGI: 1130 nM
HT-29; [5]
  CC50: 1980 nM
DU-145
  GI50: 627 nM
  TGI: 991 nM
DU-145; [5]
  CC50: 1560 nM
[4]
  GI50: 102 nM
  TGI: 261 nM
[4]; [5]
  CC50: 1830 nM
PANC-1
  GI50: 526 nM
  TGI: 961 nM
PANC-1; [5]
  CC50: 1750 nM
SK-OV-3
  GI50: 698 nM
  TGI: 1120 nM
SK-OV-3; [5]
  CC50: 1810 nM
SK-MEL-28
  GI50: 698 nM
  TGI: 1140 nM
SK-MEL-28; [5]
  CC50: 1860 nM
SK-BR-3
  GI50: 914 nM
  TGI: 1690 nM
SK-BR-3; [5]
  CC50: 2660 nM
LNCaP
  GI50: 478 nM
  TGI: 863 nM
LNCaP; [5]
  CC50: 1560 nM
